# Laboratory results reported in PMC2193784 (The Journal of Experimental Medicine, 2003).
# Ends that are not written are not given here.
# T1: I-A^u (Mus musculus, UniProt P06344+P14438)
# T1 sequence (P14438 1-227): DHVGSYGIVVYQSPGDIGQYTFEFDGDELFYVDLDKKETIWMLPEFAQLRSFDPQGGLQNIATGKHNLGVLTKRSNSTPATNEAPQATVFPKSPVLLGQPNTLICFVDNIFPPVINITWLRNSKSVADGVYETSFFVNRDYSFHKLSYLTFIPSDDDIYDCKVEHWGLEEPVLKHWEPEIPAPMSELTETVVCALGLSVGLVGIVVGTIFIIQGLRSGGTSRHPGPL
# T1 sequence (P06344 28-263): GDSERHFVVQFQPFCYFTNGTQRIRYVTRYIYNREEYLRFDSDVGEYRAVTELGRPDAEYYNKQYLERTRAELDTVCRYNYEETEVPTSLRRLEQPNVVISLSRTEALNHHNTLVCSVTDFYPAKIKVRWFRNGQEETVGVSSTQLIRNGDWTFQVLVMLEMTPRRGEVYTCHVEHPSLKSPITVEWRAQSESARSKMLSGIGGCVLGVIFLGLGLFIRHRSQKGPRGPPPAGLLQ
# B1: myelin basic protein (protein, UniProt P04370 1-250, looked up)
# Myelin basic protein: MGNHSGKRELSAEKASKDGEIHRGEAGKKRSVGKLSQTASEDSDVFGEADAIQNNGTSAEDTAVTDSKHTADPKNNWQGAHPADPGNRPHLIRLFSRDAPGREDNTFKDRPSESDELQTIQEDPTAASGGLDVMASQKRPSQRSKYLATASTMDHARHGFLPRHRDTGILDSIGRFFSGDRGAPKRGSGKDSHTRTTHYGSLPQKSQHGRTQDENPVVHFFKNIVTPRTPPPSQGKGGRDSRSGSPMARR
# Columns and labels:
# I-A^u [1] = biological target: T1, I-A^u; conditions: cited from earlier work
# [2] = system: T cells from MBP-primed mice; conditions: synthetic peptides; cited from earlier work
# [3] = by competition for I-A^u binding; cited from earlier work
# I-A^u [4] = biological target: T1, I-A^u; conditions: for Copy/cell: peptides eluted from I-A^u, T cell–depleted B10.PL splenocytes, MBP 95 μg/ml, 16 h, 37°C, based on copy number/cell of MBPAc1-18, determined by comparison to angiotensin control; for times more detected than MBP125–135 peptides: eluted from I-A^u, MBP-pulsed splenocytes
# In short: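 Spleen cells depleted of T cells (2 × 10^6 cells/ml in RPMI) were incubated 16 h at 37°C with MBP (95 μg/ml). I-Au was captured with anti-I-Au antibody on Protein A beads. Peptides were eluted in 10% acetic acid through a 10 kD filter. About 6 × 10^6 cell equivalents were spiked with 2 fmol angiotensin I and run on C18 gradient LC into FT-ICR MS. Amounts were normalized to the angiotensin standard, and identity was confirmed by CAD MS/MS and coelution with synthetic peptide.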
# I-A^u [5] = biological target: T1, I-A^u; assay: Dissociation of fluorescein-labeled MBP peptides from soluble I-A^u; format: binding; conditions: for dissociation kinetics (in words): fluorescein-labeled peptide, soluble I-A^u, 1 h at 37°C, Fig. 2
# [6] = system: MBPAc1–11-specific TCR Tg T cells; format: cell-based, mouse; conditions: 50 uM peptide; fixed splenocytes; two TCR Tg lines
# In short: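 T cells from MBPAc1–11 TCR transgenic mice were purified with anti-Vα2.3 or anti-Vβ8.1/8.2 and sorted free of I-Au+ cells. They were plated at 2 × 10^5/well in complete RPMI with 50 uM peptide or 95 μg/ml MBP. APCs were 10^6 splenocytes per well, either irradiated live or fixed in 0.1% paraformaldehyde for 5 min at room temperature. Cultures ran 48 h, were pulsed with [3H]-thymidine and harvested 18 h later.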
# [7] = biological target: Detergent soluble I-A^u (mouse); assay: dissociation kinetics of fluorescein-labelled peptide
# MBP-specific T cells = conditions: B10.PL MBP-deficient shiverer (MBP^−/−) mice; cited from earlier work
# [8] = biphasic dissociation, 1 h incubation at 37°C, pH 5.3, HPSEC fluorescence
# [9] = incubation with I-A^u for 1 h at 37°C
molecule,measurement,setting,value
"MBP125–135: synthetic peptide; core epitope within MBP121–150 (TAASGGLDVMA; UniProt P04370 125-135, looked up, fragment)",affinity for I-A^u (in words),I-A^u [1],high affinity for I-A^u
same,stimulation of T cells from MBP-primed mice,[2],stimulated T cells from MBP-primed mice
"MBPAc9–20: MBP peptide (rat) of earlier work (ref 17) (Ac-RHGSKYLATAST; UniProt P02688 10-21, looked up, fragment)",inhibition of EAE,[3],inhibited EAE induced by immunization with rat MBPAc1–11
"Ac1-22: N-acetylated NH2-terminal MBP peptide eluted from I-A^u (Ac-MGNHSGKRELSAEKASKDGEIH; UniProt P04370 1-22, looked up, fragment)",Copy/cell,I-A^u [4],5.7 copy/cell
rat MBPAc5–20: rat MBP peptide of earlier work (ref 17),inhibition of EAE,[3],inhibited EAE induced by immunization with rat MBPAc1–11
"Ac1-16: N-acetylated NH2-terminal MBP peptide eluted from I-A^u (Ac-MGNHSGKRELSAEKAS; UniProt P04370 1-16, looked up, fragment)",Copy/cell,I-A^u [4],18.1 copy/cell
MBPAc1–17: N-acetylated NH2-terminal MBP peptide eluted from I-A^u,times more detected than MBP125–135 peptides,I-A^u [4],~20 times
"MBPAc1–11: N-acetylated NH2-terminal MBP epitope, low affinity I-A^u register (Ac-MGNHSGKRELS; UniProt P04370 1-11, looked up, fragment)",dissociation kinetics (in words),I-A^u [5],monophasic fast dissociation
same,T cell response on fixed APCs (in words),[6],responded well
same,binding to I-A^u (in words),I-A^u [1],binds I-A^u poorly
"MBP136–146: synthetic peptide; epitope within MBP121–150 (SQKRPSQRSKY; UniProt P04370 136-146, looked up, fragment)",affinity for I-A^u (in words),I-A^u [1],high affinity for I-A^u
same,stimulation of T cells from MBP-primed mice,[2],stimulated T cells from MBP-primed mice
"MBPAc1–11 (synthetic, fluorescein-labelled) (peptide)",dissociation half-life (t1/2),[7],0.5 h
"123-136: MBP peptide from the MBP121–150 region eluted from I-A^u (DPTAASGGLDVMAS; UniProt P04370 123-136, looked up, fragment)",Copy/cell,I-A^u [4],9.2 copy/cell
"124-137: MBP peptide from the MBP121–150 region eluted from I-A^u (PTAASGGLDVMASQ; UniProt P04370 124-137, looked up, fragment)",Copy/cell,I-A^u [4],9.2 copy/cell
Ac1-19: N-acetylated NH2-terminal MBP peptide eluted from I-A^u,Copy/cell,I-A^u [4],6.7 copy/cell
"Ac1-20: N-acetylated NH2-terminal MBP peptide eluted from I-A^u (Ac-MGNHSGKRELSAEKASKDGE; UniProt P04370 1-20, looked up, fragment)",Copy/cell,I-A^u [4],24.4 copy/cell
"120-137: MBP peptide from the MBP121–150 region eluted from I-A^u (IQEDPTAASGGLDVMASQ; UniProt P04370 120-137, looked up, fragment)",Copy/cell,I-A^u [4],3.4 copy/cell
"MBPAc1–18 (synthetic, fluorescein-labelled) (peptide)","dissociation half-life, fast phase (t1/2fast)",[7],3.7 h
same,"dissociation half-life, slow phase (t1/2slow)",[7],117 h
same,percent of bound peptide in long-lived complexes,[7],62%
same,percent of bound peptide in short-lived complexes,[7],38%
same,percent of bound peptide in the long phase,[7],77%
MBPAc1–18: N-acetylated NH2-terminal MBP peptide containing both the MBPAc1–11 and MBP5–16 registers,times more detected than MBP125–135 peptides,I-A^u [4],~20 times
same,Copy/cell,I-A^u [4],622.0 copy/cell
same,t1/2fast (rapid-dissociation phase),I-A^u [5]; [8],3.7 h
same,t1/2slow (slow phase),I-A^u [5]; [8],117 h
same,dissociation kinetics (in words),I-A^u [5],biphasic kinetics
same,peptide bound in long-lived complexes (slow phase),I-A^u [5]; [9],~62%
same,peptide bound in short-lived complexes (faster phase),I-A^u [5]; [9],~38%
same,peptide bound in the long phase,"I-A^u [5]; incubation with I-A^u for 16 h, unpublished data",77%
same,T cell response on fixed APCs (in words),[6],respond well
B1,T cell response after immunization,MBP-specific T cells,strong T cell responses directed toward MBP121–150
